Test results as given in ChEMBL document CHEMBL4414603, “Extracellular vs Intracellular Delivery of CO: Does It Matter for a Stable, Diffusible Gasotransmitter?” (J Med Chem, 2019).
pIC50: −log10 of the molar value. Values belong to the compound of their own block, whether it stands above or below them. Active and inactive are the calls of the source. The rule behind the calls is not given here.

Assays:
RAW264.7 [1] = assay: Cytotoxicity against mouse RAW264.7 cells assessed as reduction in cell viability incubated for 1 hr under 460 nm LED light illumination and measured after 23 hrs by MTT assay; assay type: cell-based; conditions: for Activity: mouse, raw264.7
Procedure, shortened: (§1)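 RAW 264.7 cells (within 5 passages, phenol-red-free DMEM-F12K, 10% FBS) seeded at 1.0×10^4/well for 24 h, then dosed 0.08–100 μM (≤0.4% DMSO). Light arm: blue LED array (66,351 lx) 1 h, then 23 h more; dark arm kept unlit. MTT 4 h, formazan in DMSO, A560 minus A750, normalised to vehicle; 3 biological × 3 technical replicates, mean ± SEM.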

RAW264.7 [2] = assay: Dark toxicity against mouse RAW264.7 cells assessed as reduction in cell viability up to 100 uM after 24 hrs by MTT assay; assay type: cell-based; conditions: raw264.7, 24 h; procedure, shortened: as §1
[3] = Solubility of the compound in DMSO at < 50 mM; assay type: physicochemical
[4] = Solubility of the compound in water at < 50 mM; assay type: physicochemical; conditions: buffer
[5] = Solubility of the compound in PBS buffer at < 50 mM; assay type: physicochemical
[6] = Solubility of the compound in FBS supplemented DMEM-F12 medium at < 50 mM; assay type: physicochemical
[7] = Stability of the compound in DMSO incubated for >= 1 month under dark condition; assay type: physicochemical
[8] = Stability of the compound in water incubated for >= 1 month under dark condition; assay type: physicochemical; conditions: buffer
[9] = Stability of the compound in PBS buffer incubated for >= 1 month under dark condition; assay type: physicochemical
[10] = Stability of the compound in FBS supplemented DMEM-F12 medium incubated for >= 1 month under dark condition
Albumin [11] = target: T1, Albumin (Bos taurus, UniProt P02769); assay: Binding affinity to bovine serum albumin at pH 7.4 TRIS buffer by fluorescence based Stern-Volmer plot analysis; assay type: ADME; conditions: cattle, isolated protein
T1 sequence (P02769 whole entry): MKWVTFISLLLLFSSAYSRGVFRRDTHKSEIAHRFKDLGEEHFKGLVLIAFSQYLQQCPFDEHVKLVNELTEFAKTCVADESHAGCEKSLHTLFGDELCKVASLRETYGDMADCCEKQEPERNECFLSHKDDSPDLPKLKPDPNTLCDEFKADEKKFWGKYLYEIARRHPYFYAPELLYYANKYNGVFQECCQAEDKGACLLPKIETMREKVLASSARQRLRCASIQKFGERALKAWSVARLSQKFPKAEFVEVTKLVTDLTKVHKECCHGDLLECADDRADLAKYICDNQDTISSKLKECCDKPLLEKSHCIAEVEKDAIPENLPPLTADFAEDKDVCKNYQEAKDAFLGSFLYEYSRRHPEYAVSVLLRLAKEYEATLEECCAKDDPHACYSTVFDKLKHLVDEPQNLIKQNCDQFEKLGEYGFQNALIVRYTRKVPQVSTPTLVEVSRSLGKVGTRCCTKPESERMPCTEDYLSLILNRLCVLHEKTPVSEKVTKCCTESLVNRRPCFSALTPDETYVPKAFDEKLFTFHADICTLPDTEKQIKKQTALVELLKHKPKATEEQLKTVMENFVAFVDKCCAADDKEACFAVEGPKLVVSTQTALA
Procedure, shortened: (§2)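 Tryptophan fluorescence quench of BSA (1.4 μM) in TRIS buffer pH 7.4 at 295 K, excitation 282 nm, titrated with compound at 0–22.4 μM; data fitted by Stern-Volmer and modified Stern-Volmer plots.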

[12] = Drug metabolism in DMSO assessed as sodium 7-(benzoyloxy)-6-carboxynaphthalene-1-sulfonate metabolite formation at […] after 24 hrs illuminated with visible light by 1H-NMR analysis
Procedure, shortened: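 Roughly 0.05 mmol compound in 5.0 mL DMSO, under air, irradiated in a photoreactor with 419 nm lamps (2,450 lx) until the lowest-energy absorption band disappeared (~24 h); photoproduct then characterised.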

[13] = Drug uptake in mouse RAW264.7 cells assessed as intracellular accumulation at 50 uM after 4 hrs by Hoechst 33342 staining based fluorescence inverted microscopic method; assay type: ADME, cell-based; conditions: raw264.7, 4 h
Procedure, shortened: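 RAW 264.7 cells seeded at 1.0×10^4 cells/[…] in chamber slides, adhered 24 h, exposed to 50 μM compound (from 25 mM DMSO stock; 0.4% DMSO final) 4 h with minimal light; Hoechst 33342 15 min, three PBS washes; imaged at 20x, blue channel ex 310–390/em 420–470 nm.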

[14] = Drug uptake in mouse RAW264.7 cells assessed as extracellular accumulation at 50 uM incubated for 4 hrs under dark condition followed by compound washout by Hoechst 33342 staining based fluorescence inverted microscopic method; assay type: ADME, cell-based; conditions: raw264.7, 4 h
Procedure, shortened: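 After 4 h dark incubation of RAW 264.7 cells with 50 μM compound, cells washed with medium containing 10% FBS; pooled washes read by fluorescence (ex 410 nm, slit 3.0 nm) against a 50 μM standard.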

[15] = Drug metabolism in mouse RAW264.7 cells assessed as CO release at 50 uM incubated 4 hrs prior to compound washout followed by 1-Ac addition for 30 mins and subsequent 460 nm LED light illumination for 1 hr by Hoechst 33342 dye based fluorescence assay; assay type: ADME, cell-based; conditions: raw264.7, 4 h
Procedure, shortened: (§3)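 RAW 264.7 cells on chamber slides given 50 μM compound 4 h, then washed 3x with plain medium or left unwashed; Nile red CO sensor 1-Ac 5 μM final (0.2% DMSO) 30 min; blue LED (66,351 lx, 2 cm) 1 h at 37 °C, then 1 h dark at 37 °C; Hoechst 33342 stain; red channel ex 550–600/em 598–660 nm.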

[16] = Drug metabolism in mouse RAW264.7 cells assessed as CO release at 50 uM preincubated 4 hrs followed by 1-Ac addition for 30 mins and subsequent 460 nm LED light illumination for 1 hr by Hoechst 33342 dye based fluorescence assay; assay type: ADME, cell-based; conditions: raw264.7, 50 µM; procedure, shortened: as §3
RAW264.7 [17] = assay: Cytotoxicity against mouse RAW264.7 cells assessed as reduction in cell viability up to 100 uM incubated for 1 hr under 460 nm LED light illumination and measured after 23 hrs by MTT assay; assay type: cell-based; conditions: raw264.7, 1 h; procedure, shortened: as §1
RAW264.7 [18] = assay: Antiinflammatory activity in mouse RAW264.7 cells assessed as reduction in LPS-induced TNF-alpha level up to 1 uM incubated for 4 hrs prior to 460 nm LED light illumination for 1 hr followed by 6 hrs incubation under dark condition and subsequent LPS-stimulation and measured after 1 hr by ELISA; assay type: functional, cell-based
Procedure, shortened: (§4)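 RAW 264.7 cells seeded at 1.0×10^4/well, 24 h; compound 0.04–50 μM (0.4% DMSO vehicle) for 4 h without light; one plate then given blue LED (66,351 lx) 1 h at 37 °C. Both plates held 6 h dark at 37 °C, then E. coli O127:B8 LPS 1 μg/mL final for 1 h; supernatant TNF-α by mouse ELISA; 3 experiments, 2 technical replicates, mean ± SEM.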

RAW264.7 [19] = assay: Antiinflammatory activity in mouse RAW264.7 cells assessed as reduction in LPS-induced TNF-alpha expression at up to 50 uM preincubated for 4 hrs followed by 6 hrs incubation under dark condition and subsequent LPS-stimulation and measured after 1 hr by ELISA; assay type: functional, cell-based; procedure, shortened: as §4
[20] = Absorption property of the compound in DMSO assessed as minimum absorption wavelength at 100 uM; assay type: physicochemical
[21] = Emission property of the compound in DMSO assessed as excited state emission wavelength at 100 uM; assay type: physicochemical
[22] = Emission property of the compound in DMSO assessed as tautomeric state emission wavelength at 100 uM; assay type: physicochemical
[23] = Absorption property of the compound in pH 7.4 PBS buffer assessed as absorption wavelength at 100 uM; assay type: physicochemical; conditions: pH 7.4, 100 µM
[24] = Absorption property of the compound in water assessed as absorption wavelength at 100 uM; assay type: physicochemical; conditions: buffer
[25] = Absorption property of the compound in 10% FBS supplemented DMEM-F12 medium assessed as absorption wavelength at 100 uM; assay type: physicochemical
[26] = Emission property of the compound in pH 7.4 PBS buffer assessed as excited state emission wavelength at 100 uM; assay type: physicochemical; conditions: pH 7.4, 100 µM
[27] = Emission property of the compound in water assessed as emission wavelength at 100 uM; assay type: physicochemical; conditions: buffer
Procedure, shortened: (§5)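 Emission spectra recorded at 0.1 mM in water, 10 mM PBS pH 7.4, or DMEM/F12K with 10% FBS; excitation 410 nm or 467 nm, slit width 3.0 nm.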

[28] = Emission property of the compound in 10% FBS supplemented DMEM-F12 medium assessed as emission wavelength at 100 uM; assay type: physicochemical; procedure, shortened: as §5
Albumin [29] = target: T1, Albumin; assay: Binding affinity to bovine serum albumin at pH 7.4 TRIS buffer at 1:1 ratio of compound to protein by fluorescence based assay; assay type: ADME; conditions: cattle, isolated protein; procedure, shortened: as §2
[30] = Emission property of the compound in 10% FBS supplemented DMEM-F12 medium assessed as excitation wavelength; assay type: physicochemical
[31] = Drug metabolism in DMSO assessed as CO release at 0.05 mmol incubated for 24 hrs under 419 nm light illumination
[32] = Drug metabolism in DMSO assessed as sodium 7-(benzoyloxy)-6-carboxynaphthalene-1-sulfonate metabolite formation at 0.05 mmol incubated for 24 hrs under 419 nm light illumination by HSQC analysis
[33] = Drug metabolism in DMSO assessed as sodium 7-(benzoyloxy)-6-carboxynaphthalene-1-sulfonate metabolite formation at 0.05 mmol incubated for 24 hrs under 419 nm light illumination by HMBC analysis
[34] = Drug metabolism in DMSO assessed as sodium 7-(benzoyloxy)-6-carboxynaphthalene-1-sulfonate metabolite formation at 0.05 mmol incubated for 24 hrs under 419 nm light illumination by FTIR analysis
[35] = Drug metabolism in DMSO assessed as sodium 7-(benzoyloxy)-6-carboxynaphthalene-1-sulfonate metabolite formation at 0.05 mmol incubated for 24 hrs under 419 nm light illumination by 13C-NMR analysis
[36] = Drug metabolism in DMSO assessed as sodium 7-(benzoyloxy)-6-carboxynaphthalene-1-sulfonate metabolite formation at 0.05 mmol incubated for 24 hrs under 419 nm light illumination by 2D-COSY analysis
[37] = Drug metabolism in DMSO assessed as sodium 7-(benzoyloxy)-6-carboxynaphthalene-1-sulfonate metabolite formation at 0.05 mmol incubated for 24 hrs under 419 nm light illumination by ESI/APCI-MS analysis
[38] = Absorption property of the compound in DMSO assessed as reduction in absorption wavelength at 0.05 mmol incubated for 14 hrs under 419 nm light illumination; assay type: physicochemical

SMILES: O=C(Oc1cc2c(S(=O)(=O)O)cccc2cc1C(=O)O)c1ccccc1
Activity (RAW264.7 [1]): Non-Toxic

solubility [3]: Soluble
solubility [4]: Soluble
solubility [5]: Soluble
solubility [6]: Soluble
Stability [7]: Stable
Stability [8]: Stable
Stability [9]: Stable
Ka (Albumin [11]): 4.1 ×10⁵ /M
Drug uptake [13]: Not Active
Drug uptake [14]: Not Active
Drug metabolism [15]: Metabolite_Detected
Drug metabolism [16]: Metabolite_Detected
Activity [20]: 410 nm
Activity [21]: 480 nm
Activity [22]: 610 nm
Activity [23]: 450 to 500 nm
Activity [24]: 450 to 500 nm
Activity [25]: 450 to 500 nm
Activity [26]: 410 nm
Activity [27]: 560 nm
Activity [28]: 600 nm
Activity (Albumin [29]): Active
Activity [30]: 467 nm
SMILES: O=c1c(O)c(-c2ccccc2)oc2cc3c(S(=O)(=O)[O-])cccc3cc12.[Na+]
Activity (RAW264.7 [2]): Non-Toxic
Stability [10]: Stable
Drug metabolism [12]: Metabolite detected
Activity (RAW264.7 [17]): Non-Toxic
Activity (RAW264.7 [18]): Active
Activity (RAW264.7 [19]): Active
Drug metabolism [31]: Metabolite detected
Drug metabolism [32]: Metabolite detected
Drug metabolism [33]: Metabolite detected
Drug metabolism [34]: Metabolite detected
Drug metabolism [35]: Metabolite detected
Drug metabolism [36]: Metabolite detected
Drug metabolism [37]: Metabolite detected

SMILES: O=C(Oc1cc2ccccc2cc1C(=O)O)c1ccccc1
Activity (RAW264.7 [1]): Non-Toxic

Ka (Albumin [11]): 3.2 ×10³ /M
Drug uptake [13]: Active
Drug metabolism [15]: Metabolite_Detected
Activity (Albumin [29]): Active
Activity [38]: Active
SMILES: O=c1c(O)c(-c2ccccc2)oc2cc3ccccc3cc12
Activity (RAW264.7 [2]): Non-Toxic
pIC50 (RAW264.7 [1]; Mus musculus, RAW264.7): 4.65
Activity (RAW264.7 [18]): Active
Activity (RAW264.7 [19]): Active
Drug metabolism [31]: Metabolite detected
